TRPC6 act – mouse TRPC6 channel activation; Q61143; HEK293-TRPC6 membrane potential dye fluorescence; active compounds read high; B-score at 10 µM; 310,000 tested, 0.13% active; AID 2550;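 active = B-score of the integrated fluorescence ratio above library mean plus 3 SD, and starting fluorescence ratio within library mean plus 5 SD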;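 also: higher score means more depolarization so channel activation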
TRPC4 inh – TRPC4 (mouse) channel inhibition; HEK293 TRPC4beta/mu-opioid, DAMGO-evoked Fluo4 calcium flux; active compounds read low; B-score at 10 µM; 300,000 tested, 0.39% active; Q9QUQ5; AID 2247;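 active = B-score over 3 SD under the library average, no early fluorescence shift, positive overall ratio signal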
Target sequence (Q9QUQ5 whole entry, looked up): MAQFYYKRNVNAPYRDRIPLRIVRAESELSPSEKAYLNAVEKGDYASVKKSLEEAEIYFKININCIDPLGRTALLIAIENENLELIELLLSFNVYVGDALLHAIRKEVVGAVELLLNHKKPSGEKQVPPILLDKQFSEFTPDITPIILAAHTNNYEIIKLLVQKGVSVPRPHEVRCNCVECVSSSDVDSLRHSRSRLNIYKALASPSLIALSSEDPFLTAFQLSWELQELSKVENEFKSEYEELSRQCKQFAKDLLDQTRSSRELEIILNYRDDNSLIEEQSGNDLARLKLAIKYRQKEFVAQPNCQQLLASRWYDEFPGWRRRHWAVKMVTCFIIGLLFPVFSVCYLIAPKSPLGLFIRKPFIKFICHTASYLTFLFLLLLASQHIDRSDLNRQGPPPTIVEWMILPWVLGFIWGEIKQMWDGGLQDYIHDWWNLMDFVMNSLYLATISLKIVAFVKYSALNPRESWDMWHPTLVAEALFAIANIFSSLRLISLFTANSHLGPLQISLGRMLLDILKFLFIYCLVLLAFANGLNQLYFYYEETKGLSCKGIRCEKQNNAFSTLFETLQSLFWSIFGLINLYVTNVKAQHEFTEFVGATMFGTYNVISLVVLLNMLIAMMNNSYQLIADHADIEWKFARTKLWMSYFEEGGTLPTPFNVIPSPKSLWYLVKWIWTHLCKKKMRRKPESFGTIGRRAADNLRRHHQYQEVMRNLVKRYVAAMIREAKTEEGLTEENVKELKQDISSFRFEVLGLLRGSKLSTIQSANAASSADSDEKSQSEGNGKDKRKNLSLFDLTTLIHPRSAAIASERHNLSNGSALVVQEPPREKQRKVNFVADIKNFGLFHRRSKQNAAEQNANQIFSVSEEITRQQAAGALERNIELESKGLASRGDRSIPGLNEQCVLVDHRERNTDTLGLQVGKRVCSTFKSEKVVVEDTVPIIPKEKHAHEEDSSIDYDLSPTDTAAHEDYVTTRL
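Material: HEK293 cells with stable TRPC4beta plus mu-opioid receptor expression; probe or stimulus: DAMGO in two steps, submaximal then maximal; technique: Fluo4 calcium fluorescence by kinetic imaging, 5 s 1 Hz baseline; measure: integrated fluorescence ratio relative to baseline, converted to per-well B score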
TRPC4 potent – allosteric potentiators of mouse TRPC4 channel; HEK293 TRPC4beta/mu-opioid, DAMGO EC20, Fluo-4 Ca2+ flux; active compounds read high; B-score at 10 µM; 310,000 tested, 0.42% active; AID 2227;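 active = B-score of calcium response area above 5 SD of library B-scores, with initial fluorescence ratio within 5 SD of library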;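 also: B-score of integrated fluorescence ratio over time as area under calcium response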
TRPC6 inhibitor – blocks the mouse TRPC6 cation channel | HEK293-TRPC6, membrane potential dye, ACh-evoked depolarization; active compounds read low | B-score at 10 µM | 310,000 tested, 1.1% active;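 active = B-score under library mean minus 3 SD, initial fluorescence not abnormally high, positive integrated signal ratio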;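 also: B-score derived from integrated fluorescence ratio over the kinetic read; more negative B-score means stronger inhibition of depolarization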
TRPC4 agonist – TRPC4 (mouse) channel activation. Q9QUQ5. HEK293 TRPC4beta/mu-opioid, Fluo4 calcium fluorescence; active compounds read high. B-score at 10 µM. 310,000 tested, 0.49% active. AID 2237;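 active = B-score above 5 SD of library B-scores, and initial fluorescence ratio not above library mean plus 5 SD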;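 also: positive B-score marks a calcium rise read as TRPC4 activation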
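Assay system: HEK293 stable line with TRPC4beta plus mu-opioid receptor; schedule: 45 min room-temperature Fluo4 loading, 110 s read; technique: kinetic Fluo4 calcium fluorescence; evaluation: integrated baseline-normalised fluorescence ratio, converted to per-well B score; controls: buffer (low) and maximal DAMGO (high)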
TRPC4 spec 2 – second selectivity test of TRPC6 inhibitors: effect on mouse TRPC4. shares compounds with TRPC6 inhibitor. HEK293 TRPC4/MOR, membrane potential dye fluorescence; channel activated by saturating DAMGO dose. inhibition, % at 10 µM. 920 tested, 42% active;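 active = compounds whose fluorescence signal differed from control wells by over 3 SD, either direction, in both duplicate plates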
TRPC4 spec – mouse TRPC4 off-target activity of TRPC6 inhibitors | shares compounds with TRPC6 inhibitor | HEK293 TRPC4/mu-opioid, membrane potential fluorescence | activity change, negative = inhibition, % at 10 µM | 920 tested, 61% active | AID 2777;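 active = rise or fall in signal beyond 3 SD of buffer-only wells in both replicate plates, either sign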;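 also: integrated kinetic ratio of fluorescence range over baseline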
HEK293 MPD ctr 2-1 – parental HEK293 nonspecific activity of TRPC6 inhibitors, second screen | 920 tested, 31% active | AID 2779 | signal change vs control, % at 10 µM | shares compounds with TRPC6 inhibitor | parental HEK293 membrane potential dye fluorescence; maximal acetylcholine challenge after compound addition;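 active = membrane potential signal moving either way by over 3 SD of the maximum-effect control, in both duplicate plates, meaning non-specific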
HEK293 MPD ctr-1 – checks TRPC6 inhibitor effects in parental HEK293 cells; AID 2780; parental HEK293 membrane potential dye fluorescence; shares compounds with TRPC6 inhibitor; membrane potential signal change, % at 10 µM; 920 tested, 60% active;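 active = membrane potential signal shifting up or down by more than 3 SD of buffer-only wells, on both duplicate plates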
HEK293 MPD ctr-2 – parental HEK293 nonspecific activity of TRPC6 modulators; membrane potential dye fluorescence; membrane potential signal change, % at 10 µM; 2,400 tested, 51% active; shares compounds with TRPC6 inhibitor;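 active = membrane potential signal moves up or down beyond 5 SD from buffer-only wells, on both duplicate plates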
HEK293 MPD ctr 2-2 – second counter-screen for TRPC6 modulators: effect in parental HEK293 cells; AID 488926; shares compounds with TRPC6 inhibitor; membrane potential dye fluorescence; after compound, maximal acetylcholine stimulation; inhibition, % at 10 µM; 2,400 tested, 14% active;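 active = membrane potential signal drops by more than 5 SD from the mean control signal, in both duplicate plates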;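 also: plate controls were acetylcholine ECmax control wells for no effect and buffer only wells for full effect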
TRPC4/MOR mod – selectivity of TRPC6 modulators against mouse TRPC4 | 2,400 tested, 69% active | AID 488927 | HEK293 TRPC4/mu-opioid, membrane potential fluorescence | percent change from control (negative = decrease, positive = increase), % at 10 µM | shares compounds with TRPC6 inhibitor;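 active = membrane potential signal moved up or down beyond 5 SD of buffer control wells, in both duplicate plates, actives on both sides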;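 also: plate controls were assay buffer wells for no effect and DAMGO maximal-effect wells for full effect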
TRPC4 ctr inh 2 – second check of whether TRPC6 modulators also affect mouse TRPC4; shares compounds with TRPC6 inhibitor; HEK293 TRPC4/mu-opioid, membrane potential dye fluorescence; stimulated with maximal-effect DAMGO; inhibition, % at 10 µM; 2,400 tested, 55% active;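 active = drop in membrane potential signal beyond 5 SD of the control wells in both duplicate plates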;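 also: TRPC4 counter screen for TRPC6 hits run under conditions tuned for TRPC6 not TRPC4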
TRPC6 block conf – confirmation of mouse TRPC6 inhibitors. inhibition, % at 10 µM. AID 488960. HEK293-TRPC6, membrane potential dye, ACh-evoked depolarization. shares compounds with TRPC6 inhibitor. 3,300 tested, 43% active;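 active = fluorescence ratio falls more than 5 SD below the full-stimulation control mean, in both duplicate runs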;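 also: integrated fluorescence ratio of peak minus minimum over baseline after agonist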
TRPC6 act conf – mouse TRPC6 activator confirmation; shares compounds with TRPC6 inhibitor; HEK293-TRPC6 membrane potential dye fluorescence, FDSS; activation, % at 10 µM; 2,800 tested, 11% active; AID 488961;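 active = ratio signal rise beyond 5 SD above unstimulated control wells' mean, seen in both duplicate runs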;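 also: plate controls were buffer EC0 wells for no effect and acetylcholine ECmax response for full effect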
An asterisk follows results filed as active; i = inactive; . = no result given. An excerpt weighted towards active compounds, which were near 2.3% of everything screened.

SMILES	TRPC6 act	TRPC4 inh	TRPC4 potent	TRPC6 inhibitor	TRPC4 agonist	HEK293 MPD ctr-2	HEK293 MPD ctr 2-2	TRPC4/MOR mod	TRPC4 ctr inh 2	TRPC6 block conf	TRPC6 act conf	others
O=C(NCc1ccccn1)C1(C(F)(F)F)C/C(=C\CCO)CCCO1 (stereo not drawn)	i	i	i	i	i	.	.	.	.	.	.
OC(C#CCCN1CCCCC1)(c1ccccc1)c1ccccc1	i	i	i	-8.8*	i	.	.	.	.	72%*	.	TRPC4 spec 2=i;TRPC4 spec=6.0%*;HEK293 MPD ctr 2-1=14%*;HEK293 MPD ctr-1=6.0%*
CCCCCn1nc(C(=O)OCc2nnc(-c3ccccc3)o2)c2ccccc2c1=O	i	i	i	i	i	.	.	.	.	.	.
Cc1cccc(CN2CCCC(C(=O)c3ccc4c5c(cccc35)CC4)C2)n1 (stereo not drawn)	i	i	i	i	i	.	.	.	.	.	.
COc1ccccc1C(=O)COC(=O)c1nc(Cl)ccc1Cl	i	i	i	i	i	.	.	.	.	.	.
COc1cc(Cl)ccc1NC(=S)N(CCN1CCOCC1)C1CCN(C(C)=O)CC1	i	i	i	i	i	.	.	.	.	.	.
CC(C)[N+](C)(CCOC(=O)C1c2ccccc2Oc2ccccc21)C(C)C	i	i	i	-9.5*	i	.	.	.	.	105%*	i	TRPC4 spec 2=i;TRPC4 spec=i;HEK293 MPD ctr 2-1=-18%*;HEK293 MPD ctr-1=i
Cc1cccc(OCC(=O)Nc2ccc(S(=O)(=O)Nc3onc(C)c3C)cc2)c1C	i	i	i	i	i	.	.	.	.	.	.
CN(C)CCCn1c2c(c(SCC(=O)Nc3cccc4ccccc34)nc1=O)CCCC2	i	i	i	-5.3*	i	i	i	i	46%*	i	i
O=C(NC1CCCN(Cc2ccc(Cl)cc2)C1)c1ccnc(Cl)c1 (stereo not drawn)	i	i	i	i	i	.	.	.	.	.	.
Clc1ccc(-c2nc3cc(CN4CCCCC4)ccc3o2)cc1	i	i	i	i	i	.	.	.	.	.	.
Cc1ccn(-c2ccc(NC(=O)c3cccs3)cc2)n1	i	i	i	i	i	.	.	.	.	.	.
CC(=O)Nc1sc2c(c1C(N)=O)CCCC2	i	i	i	i	i	.	.	.	.	.	.
CC(=O)Nc1ccc2c(c1)ncn2-c1ccc(C)cc1	i	i	i	-5.5*	i	i	i	i	i	i	i
CN1CCCC(C(=O)C(C#N)c2ccccc2)C1 (stereo not drawn)	i	i	i	i	i	.	.	.	.	.	.
COc1ccc(-c2csc(N(CCCN(C)C)C(=O)c3ccccc3Cl)n2)cc1	i	i	i	-7.9*	i	.	.	.	.	59%*	i	TRPC4 spec 2=37%*;TRPC4 spec=i;HEK293 MPD ctr 2-1=i;HEK293 MPD ctr-1=i

Assay outcomes deposited in PubChem by Johns Hopkins Ion Channel Center.
